Measured values taken from ChEMBL document CHEMBL1154596, “The effects of C-terminal modifications on the opioid activity of [N-benzylTyr(1)]dynorphin A-(1-11) analogues” (J Med Chem, 2009).

How the values were obtained:
[1] = Selectivity ratio of Ki for rat kappa opioid receptor to Ki for mouse delta opioid receptor
[2] = species on record: Rattus norvegicus; test: Selectivity ratio of Ki for rat kappa opioid receptor to Ki for rat mu opioid receptor
[3] = molecular target: Kappa-type opioid receptor (Rattus norvegicus) (UniProt P34975); test: Activity at rat kappa opioid receptor expressed in CHO cells assessed as inhibition of adenylyl cyclase activity at 10 uM relative to Dyn A-(1-13)NH2; format: functional, cell-based
Procedure, shortened: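 CHO cells stably expressing cloned rat KOR. Adenylyl cyclase inhibition was measured with each peptide at 10 μM. Efficacy is expressed relative to the maximal inhibition by the reference agonist Dyn A-(1-13)NH2 (100 nM). Values are mean ± SEM of at least three independent experiments.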

[4] = molecular target: Delta-type opioid receptor (Mus musculus, UniProt P32300); test: Displacement of [3H]DPDPE from mouse delta opioid receptor expressed in CHO cells; format: cell-based
Procedure, shortened: (§1)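 Radioligand competition binding on membranes of CHO cells stably expressing cloned rat KOR, rat MOR or mouse DOR. Ki values are mean ± SEM of at least three independent experiments.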

[5] = molecular target: Mu-type opioid receptor (Rattus norvegicus, UniProt P33535); test: Displacement of [3H]DAMGO from rat mu opioid receptor expressed in CHO cells; format: cell-based; procedure, shortened: as §1
[6] = molecular target: Kappa-type opioid receptor (Rattus norvegicus, UniProt P34975); test: Displacement of [3H]diprenorphine from rat kappa opioid receptor expressed in CHO cells; format: cell-based
Procedure, shortened: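 Radioligand competition binding on membranes of CHO cells stably expressing cloned rat KOR, rat MOR or mouse DOR. […] Ki values are mean ± SEM of at least three independent experiments.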

Kappa-type opioid receptor (Rattus norvegicus), sequence (P34975 whole entry): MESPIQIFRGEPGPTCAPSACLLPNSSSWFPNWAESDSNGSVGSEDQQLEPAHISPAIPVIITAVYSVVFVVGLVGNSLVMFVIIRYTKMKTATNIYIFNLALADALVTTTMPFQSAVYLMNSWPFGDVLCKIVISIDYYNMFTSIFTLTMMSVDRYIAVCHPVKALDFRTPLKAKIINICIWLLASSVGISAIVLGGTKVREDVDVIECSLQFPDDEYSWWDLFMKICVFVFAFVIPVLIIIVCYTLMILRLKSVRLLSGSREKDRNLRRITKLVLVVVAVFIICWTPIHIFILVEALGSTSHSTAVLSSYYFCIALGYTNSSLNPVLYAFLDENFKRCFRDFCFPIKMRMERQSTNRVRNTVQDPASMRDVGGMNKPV
Mu-type opioid receptor, sequence (P33535 whole entry): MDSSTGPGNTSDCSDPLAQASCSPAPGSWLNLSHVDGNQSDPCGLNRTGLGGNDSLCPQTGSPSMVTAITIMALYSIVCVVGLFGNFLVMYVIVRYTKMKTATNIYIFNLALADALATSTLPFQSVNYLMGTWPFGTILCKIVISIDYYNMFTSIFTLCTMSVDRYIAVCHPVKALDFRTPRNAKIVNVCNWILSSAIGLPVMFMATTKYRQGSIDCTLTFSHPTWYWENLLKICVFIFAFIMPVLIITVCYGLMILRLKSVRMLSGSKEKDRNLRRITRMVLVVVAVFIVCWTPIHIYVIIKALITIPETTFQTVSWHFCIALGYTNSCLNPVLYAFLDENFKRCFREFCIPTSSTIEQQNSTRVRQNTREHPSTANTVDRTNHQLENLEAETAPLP
Kappa-type opioid receptor, sequence (P34975 whole entry): as the sequence (P34975 whole entry) above
Delta-type opioid receptor, sequence (P32300 whole entry): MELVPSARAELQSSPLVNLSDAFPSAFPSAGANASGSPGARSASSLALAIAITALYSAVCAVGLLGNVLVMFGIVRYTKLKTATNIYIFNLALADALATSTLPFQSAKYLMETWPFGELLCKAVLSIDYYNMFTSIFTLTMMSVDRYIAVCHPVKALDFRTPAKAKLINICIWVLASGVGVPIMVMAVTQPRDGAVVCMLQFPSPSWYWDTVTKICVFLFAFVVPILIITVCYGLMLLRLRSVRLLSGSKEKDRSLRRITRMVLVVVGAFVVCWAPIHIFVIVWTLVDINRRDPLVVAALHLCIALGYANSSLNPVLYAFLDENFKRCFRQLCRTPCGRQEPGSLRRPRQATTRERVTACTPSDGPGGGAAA

SMILES	Ratio Ki [1]	Ratio Ki [2]	inhibition [3]	Ki [4]	Ki [5]	Ki [6]
CC(C)C[C@H](NC(=O)[C@H](Cc1ccccc1)NC(=O)CNC(=O)CNC(=O)[C@H](Cc1ccc(O)cc1)NCc1ccccc1)C(=O)N[C@@H](CCCNC(=N)N)C(=O)N(C)[C@@H](CCCNC(=N)N)C(=O)N[C@H](C)C(=O)N[C@@H](CCCNC(=N)N)C(=O)N1CCC[C@@H]1C(=O)N[C@@H](CCCCN)C(N)=O	151	16	70%			
CC(C)C[C@H](NC(=O)[C@H](Cc1ccccc1)NC(=O)CNC(=O)CNC(=O)[C@H](Cc1ccc(O)cc1)NCc1ccccc1)C(=O)N[C@@H](CCCNC(=N)N)C(=O)N[C@@H](CCCNC(=N)N)C(=O)N[C@H](C)C(=O)N[C@@H](CCCNC(=N)N)C(=O)N1CCC[C@@H]1C(=O)N[C@@H](CCCCN)C(N)=O	109	15	70%			
CC(=O)NC[C@H](NC(=O)[C@H](CCCNC(=N)N)NC(=O)[C@H](CCCNC(=N)N)NC(=O)[C@@H](CC(N)=O)NC(=O)[C@H](Cc1ccccc1)NC(=O)CNC(=O)CNC(=O)[C@H](Cc1ccc(O)cc1)NCc1ccccc1)C(=O)N[C@@H](CCCNC(=N)N)C(=O)N1CCC[C@H]1C(=O)N[C@@H](CCCCN)C(N)=O	149	25		> 10 µM	1.66 µM	0.0669 µM
CC[C@H](C)[C@H](NC(=O)[C@H](CCCNC(=N)N)N(C)C(=O)[C@H](CCCNC(=N)N)NC(=O)[C@H](CC(C)C)NC(=O)[C@H](Cc1ccccc1)NC(=O)CNC(=O)CNC(=O)[C@H](Cc1ccc(O)cc1)NCc1ccccc1)C(=O)N[C@@H](CCCNC(=N)N)C(=O)N1CCC[C@H]1C(=O)N[C@@H](CCCCN)C(N)=O			70%			
CC(C)C[C@H](NC(=O)[C@H](Cc1ccccc1)NC(=O)CNC(=O)CNC(=O)[C@H](Cc1ccc(O)cc1)NCc1ccccc1)C(=O)N[C@@H](CCCNC(=N)N)C(=O)N(C)[C@@H](CCCNC(=N)N)C(=O)N[C@H](C)C(=O)N[C@@H](CCCNC(=N)N)C(=O)N1CCC[C@H]1C(=O)N[C@@H](CCCCN)C(N)=O	147	14	70%			
CC[C@H](C)[C@H](NC(=O)[C@H](CCCNC(=N)N)N(C)C(=O)[C@H](CCCNC(=N)N)NC(=O)[C@H](CC(C)C)NC(=O)[C@H](Cc1ccccc1)NC(=O)CNC(=O)CNC(=O)[C@H](Cc1ccc(O)cc1)NCc1ccccc1)C(=O)N[C@@H](CCCNC(=N)N)C(=O)N1CCC[C@@H]1C(=O)N[C@@H](CCCCN)C(N)=O			70%			
CC(C)C[C@H](NC(=O)[C@H](Cc1ccccc1)NC(=O)CNC(=O)CNC(=O)[C@H](Cc1ccc(O)cc1)NCc1ccccc1)C(=O)N[C@@H](CCCNC(=N)N)C(=O)N[C@@H](CCCNC(=N)N)C(=O)N[C@H](C)C(=O)N[C@@H](CCCNC(=N)N)C(=O)N1CCC[C@H]1C(=O)N[C@@H](CCCCN)C(N)=O	80	11	70%			
